Assays:
Assay type in all cases: functional
Settings in all cases: Human alphaherpesvirus 1, Vero
[1] = system: Human alphaherpesvirus 1; assay: Antiviral activity against HSV1 infected in african green monkey Vero cells assessed as inhibition of plaque formation at 2 ug/mL after 1 hr relative to control
Summary of the method: (§1)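 Plaque reduction in Vero cells (DMEM, 10% FBS, pH 7.2–7.4). Virus–compound mixture inoculated onto monolayer for 1 h adsorption. Overlay of DMEM with 2% agarose, incubated at 37 °C until plaques formed. Fixed with 10% formalin for 2 h and stained with crystal violet. % inhibition = (untreated count − treated count)/untreated count × 100.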

[2] = system: Human alphaherpesvirus 1; assay: Antiviral activity against HSV1 infected in african green monkey Vero cells assessed as inhibition of plaque formation at 5 ug/mL after 1 hr relative to control; summary of the method: as §1
[3] = system: Human alphaherpesvirus 1; assay: Antiviral activity against HSV1 infected in african green monkey Vero cells assessed as reduction of plaque formation at 30 ug/mL treated 1 hr after infection measured after 1 hr by replication assay relative to control
Summary of the method: (§2)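 Replication format. Vero cells seeded at 10⁵ cells/ml and grown 2 days at 37 °C. Infected with HSV-1 at 10⁴ PFU/well for 1 h at 37 °C, then unadsorbed virus washed off three times with supplement-free medium. Plaques formed, fixed, stained and counted. % reduction calculated against infected control wells.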

[4] = system: Human alphaherpesvirus 1; assay: Antiviral activity against HSV1 infected in african green monkey Vero cells assessed as reduction of plaque formation at 20 ug/mL pretreated 2 hrs before infection measured after 1 hr by adsorption assay relative to control
Summary of the method: (§3)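 Adsorption format. Vero cells seeded at 10⁵ cells/ml and grown 2 days at 37 °C. Compound in supplement-free medium coincubated with cells for 2 h at 4 °C, then washed three times. HSV-1 at 10⁴ PFU/well added to pretreated cells for 1 h. Agarose–DMEM overlay, 37 °C until plaques, formalin fix and crystal violet stain. % plaque reduction calculated against untreated infected cells.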

[5] = system: Human alphaherpesvirus 1; assay: Antiviral activity against HSV1 infected in african green monkey Vero cells assessed as reduction of plaque formation at 20 ug/mL pretreated 1 hr before infection measured after 1 hr by virucidal assay relative to control
Summary of the method: (§4)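 Virucidal format. 10⁷ PFU HSV-1 in serum-free DMEM mixed with compound for 1 h. Mixture serially diluted 10-fold three times, and each dilution applied to Vero monolayers (10⁵ cells/ml, grown 2 days) for 1 h. DMEM overlay added, incubated at 37 °C, fixed and stained. % plaque reduction calculated against virus not pretreated with compound.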

[6] = system: Human alphaherpesvirus 1; assay: Antiviral activity against HSV1 infected in african green monkey Vero cells assessed as reduction of plaque formation at 30 ug/mL pretreated 1 hr before infection measured after 1 hr by virucidal assay relative to control; summary of the method: as §4
[7] = system: Human alphaherpesvirus 1; assay: Antiviral activity against HSV1 infected in african green monkey Vero cells assessed as reduction of plaque formation at 20 ug/mL treated 1 hr after infection measured after 1 hr by replication assay relative to control; summary of the method: as §2
[8] = system: Human alphaherpesvirus 1; assay: Antiviral activity against HSV1 infected in african green monkey Vero cells assessed as reduction of plaque formation at 30 ug/mL pretreated 2 hrs before infection measured after 1 hr by adsorption assay relative to control; summary of the method: as §3
[9] = system: Human alphaherpesvirus 1; assay: Antiviral activity against HSV1 infected in african green monkey Vero cells assessed as reduction of plaque formation at 40 ug/mL pretreated 2 hrs before infection measured after 1 hr by adsorption assay relative to control; summary of the method: as §3
[10] = system: Human alphaherpesvirus 1; assay: Antiviral activity against HSV1 infected in african green monkey Vero cells assessed as reduction of plaque formation at 40 ug/mL treated 1 hr after infection measured after 1 hr by replication assay relative to control; summary of the method: as §2

`COc1ccc(C2NC(=S)NC(c3ccc4c(c3)CCCC4)C2=O)cc1OC` (stereo not given) gave an inhibition at 2 µg/mL [1] of 27% and an inhibition at 5 µg/mL [2] of 54%.

In the case of `CCOC(=O)SC1=NC(c2ccc3c(c2)CCCC3)C(=O)C(c2ccc(OC)c(OC)c2)N1` (stereo not given), the inhibition at 2 µg/mL [1] is reported as 61% and the inhibition at 5 µg/mL [2] is reported as 19%.

With `O=C(c1ccc2c(c1)CCCC2)C1OC(c2ccc(Br)cc2)C(C(=O)c2ccc3c(c2)CCCC3)OC1c1ccc(Br)cc1` (stereo not given) the inhibition at 2 µg/mL [1] was 0% and the inhibition at 5 µg/mL [2] was 0%.

With `Cc1ccc(C2OC2C(=O)c2ccc3c(c2)CCCC3)cc1` (stereo not given) the inhibition at 2 µg/mL [1] was 0% and the inhibition at 5 µg/mL [2] was 0%.

Compound `COc1ccc(C2NC(=O)NC(c3ccc4c(c3)CCCC4)C2=O)cc1OC` (stereo not given) has an inhibition at 2 µg/mL [1] of 33% and an inhibition at 5 µg/mL [2] of 21%.

Compound `Cc1ccc(C2NC(=N)NC(c3ccc4c(c3)CCCC4)C2=O)cc1` (stereo not given) has an inhibition at 2 µg/mL [1] of 4% and an inhibition at 5 µg/mL [2] of 0%.

`Cc1ccc(C2NC(=S)NC(c3ccc4c(c3)CCCC4)C2=O)cc1` (stereo not given) showed an inhibition at 2 µg/mL [1] of 0% and an inhibition at 5 µg/mL [2] of 66%.

Work on `COc1ccc(C2C(=O)C(c3ccc4c(c3)CCCC4)N=c3s/c(=C/c4ccc(Cl)cc4)c(=O)n32)cc1OC` (stereo not given) yielded an inhibition at 2 µg/mL [1] of 0% and an inhibition at 5 µg/mL [2] of 0%.

With `COc1ccc(C2C(=O)C(c3ccc4c(c3)CCCC4)N=C3SC(C)C(=O)N32)cc1OC` (stereo not given) the inhibition at 30 µg/mL [3] was 80%, the inhibition at 20 µg/mL [4] was 0% and the inhibition at 2 µg/mL [1] was 90%. The inhibition at 20 µg/mL [5] was 92%, the inhibition at 30 µg/mL [6] was 95% and the inhibition at 20 µg/mL [7] was 60%. For the same compound, the inhibition at 5 µg/mL [2] was 100% and the inhibition at 30 µg/mL [8] was 0%.

Work on `COc1ccc(C2C(=O)C(c3ccc4c(c3)CCCC4)N=C3SC(C(C)=O)=C(C)N32)cc1OC` (stereo not given) yielded an inhibition at 2 µg/mL [1] of 0% and an inhibition at 5 µg/mL [2] of 14%.

`Cc1ccc(C2C(O)C(c3ccc4c(c3)CCCC4)=NN2c2ccccc2)cc1` (stereo not given) was tested, and the inhibition at 2 µg/mL [1] was 76% and the inhibition at 5 µg/mL [2] was 76%.

With `COc1ccc(C2C(=O)C(c3ccc4c(c3)CCCC4)N=C3SCC(=O)N32)cc1OC` (stereo not given) the inhibition at 2 µg/mL [1] was 0% and the inhibition at 5 µg/mL [2] was 0%.

`COc1ccc(C2OC2C(=O)c2ccc3c(c2)CCCC3)cc1OC` (stereo not given) was tested, and the inhibition at 2 µg/mL [1] was 24% and the inhibition at 5 µg/mL [2] was 57%.

`COc1ccc(C2NC(SC(C(C)=O)C(C)=O)=NC(c3ccc4c(c3)CCCC4)C2=O)cc1OC` (stereo not given) showed an inhibition at 30 µg/mL [3] of 0%, an inhibition at 40 µg/mL [9] of 0% and an inhibition at 2 µg/mL [1] of 90%. The inhibition at 40 µg/mL [10] was 0%, the inhibition at 30 µg/mL [6] was 28% and the inhibition at 5 µg/mL [2] was 95%. The inhibition at 30 µg/mL [8] was 0%.

Compound `Cc1ccc(-c2cc(-c3ccc4c(c3)CCCC4)nn2-c2ccccc2)cc1` has an inhibition at 2 µg/mL [1] of 3% and an inhibition at 5 µg/mL [2] of 26%.

Compound `O=C(c1ccc2c(c1)CCCC2)C1OC1c1ccc(Br)cc1` (stereo not given) has an inhibition at 2 µg/mL [1] of 30% and an inhibition at 5 µg/mL [2] of 18%.

`COc1ccc(C2C(=O)C(c3ccc4c(c3)CCCC4)N=C3SCCC(=O)N32)cc1OC` (stereo not given) was tested, and the inhibition at 2 µg/mL [1] was 3% and the inhibition at 5 µg/mL [2] was 30%.
